Test results reported in ChEMBL document CHEMBL3785032, “Zerumbone Suppresses Osteopontin-Induced Cell Invasion Through Inhibiting the FAK/AKT/ROCK Pathway in Human Non-Small Cell Lung Cancer A549 Cells” (J Nat Prod, 2016).
The source made the active and inactive calls. No cut-off for these calls is given here.

Key:
A549 [1] = experiment: Effect on total FAK protein level in OPN-stimulated human A549 cells at 5 to 10 uM after 24 hrs by Western blot analysis; format: ADME, cell-based; settings: a549, 24 h
Outline: (§1)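 A549 cells were given 1 nM OPN for 24 h with or without compound. 25–30 μg total protein per lane was probed with primary antibodies overnight at 4 °C, then secondary antibodies for 2 h at room temperature. Detection was by enhanced chemiluminescence, with densitometric band quantification. Mean ± SD of two independent experiments; Student's t test.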

[2] = target: Focal adhesion kinase 1 (Homo sapiens) (UniProt Q05397); experiment: Inhibition of FAK signaling pathway in human A549 cells assessed as decrease in OPN-induced FAK phosphorylation at 5 to 10 uM after 15 mins by Western blot analysis; format: cell-based
A549 [3] = experiment: Effect on total cofilin protein level in OPN-stimulated human A549 cells at 5 to 10 uM after 24 hrs by Western blot analysis; format: ADME, cell-based; settings: a549, 24 h; outline: as §1
[4] = Inhibition of FAK/AKT/ROCK signaling pathway in human A549 cells assessed as decrease in OPN-induced ROCK1 expression at 5 to 10 uM after 24 hrs by Western blot analysis; format: cell-based; outline: as §1
A549 [5] = experiment: Effect on total ROCK1 protein level in OPN-stimulated human A549 cells at 5 to 10 uM after 24 hrs by Western blot analysis; format: ADME, cell-based; settings: a549, 24 h; outline: as §1
A549 [6] = experiment: Anti-invasive activity in human A549 cells assessed as inhibition of OPN-induced cell invasion to matrigel coated invasion chamber at 10 uM preincubated for 30 mins followed by OPN stimulation measured after 24 hrs by boyden chamber assay; format: functional
Outline: (§2)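 Boyden chamber with a Matrigel-coated filter. Cells were pretreated with compound for 30 min and loaded into the upper wells, with 1 nM OPN in the lower wells. After 24 h at 37 °C, cells were stained, random fields were photographed at 200×, and cells on the lower surface were counted. Mean ± SD of two independent experiments; Student's t test.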

[7] = Inhibition of FAK/AKT/ROCK signaling pathway in human A549 cells assessed as decrease in OPN-induced lamellipodia formation at 10 uM after 24 hrs by rhodamine phalloidin/DAPI staining based immunofluorescence assay; format: cell-based
Outline: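 5 × 10^4 cells/well were seeded on chamber slides and treated with 1 nM OPN for 24 h with or without 10 μM compound. Cells were fixed in 4% formaldehyde/PBS pH 7.4 for 10 min and permeabilized in 0.5% Triton X-100 for 5 min. They were stained with 100 nM rhodamine phalloidin for 30 min at room temperature in the dark, counterstained with DAPI, and imaged by confocal microscopy at 600×.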

A549 [8] = experiment: Cytotoxicity against human A549 cells assessed as reduction in cell viability at 10 uM after 24 hrs by MTT assay; format: cell-based; settings: a549, 24 h
Outline: (§3)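 A549 cells were exposed to compound in serum-free medium for 24 h, and viability was read by MTT assay. Mean ± SD of three independent experiments; Student's t test versus untreated control.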

A549 [9] = experiment: Effect on total AKT protein level in OPN-stimulated human A549 cells at 5 to 10 uM after 24 hrs by Western blot analysis; format: ADME, cell-based; settings: a549, 24 h; outline: as §1
[10] = Inhibition of FAK/AKT/ROCK signaling pathway in human A549 cells assessed as decrease in OPN-induced phosphorylation of LIMK1/2 at 5 to 10 uM after 24 hrs by Western blot analysis; format: cell-based; outline: as §1
A549 [11] = experiment: Cytotoxicity against human A549 cells assessed as reduction in cell viability at 20 uM after 24 hrs by MTT assay; format: cell-based; settings: a549, 24 h; outline: as §3
A549 [12] = experiment: Anti-invasive activity in human A549 cells assessed as inhibition of OPN-induced cell invasion to matrigel coated invasion chamber at 5 uM preincubated for 30 mins followed by OPN stimulation measured after 24 hrs by boyden chamber assay; format: functional; outline: as §2
[13] = Inhibition of FAK/AKT/ROCK signaling pathway in human A549 cells assessed as decrease in OPN-induced phosphorylation of cofilin at 5 to 10 uM after 24 hrs by Western blot analysis; format: cell-based; outline: as §1
[14] = Inhibition of FAK/AKT/ROCK signaling pathway in human A549 cells assessed as decrease in OPN-induced AKT phosphorylation at 5 to 10 uM after 15 mins by Western blot analysis; format: cell-based
A549 [15] = experiment: Effect on total LIMK1/2 protein level in OPN-stimulated human A549 cells at 5 to 10 uM after 24 hrs by Western blot analysis; format: ADME, cell-based; settings: a549, 24 h; outline: as §1

Sequence of Focal adhesion kinase 1 (Homo sapiens) (Q05397 2-1052 limits assumed): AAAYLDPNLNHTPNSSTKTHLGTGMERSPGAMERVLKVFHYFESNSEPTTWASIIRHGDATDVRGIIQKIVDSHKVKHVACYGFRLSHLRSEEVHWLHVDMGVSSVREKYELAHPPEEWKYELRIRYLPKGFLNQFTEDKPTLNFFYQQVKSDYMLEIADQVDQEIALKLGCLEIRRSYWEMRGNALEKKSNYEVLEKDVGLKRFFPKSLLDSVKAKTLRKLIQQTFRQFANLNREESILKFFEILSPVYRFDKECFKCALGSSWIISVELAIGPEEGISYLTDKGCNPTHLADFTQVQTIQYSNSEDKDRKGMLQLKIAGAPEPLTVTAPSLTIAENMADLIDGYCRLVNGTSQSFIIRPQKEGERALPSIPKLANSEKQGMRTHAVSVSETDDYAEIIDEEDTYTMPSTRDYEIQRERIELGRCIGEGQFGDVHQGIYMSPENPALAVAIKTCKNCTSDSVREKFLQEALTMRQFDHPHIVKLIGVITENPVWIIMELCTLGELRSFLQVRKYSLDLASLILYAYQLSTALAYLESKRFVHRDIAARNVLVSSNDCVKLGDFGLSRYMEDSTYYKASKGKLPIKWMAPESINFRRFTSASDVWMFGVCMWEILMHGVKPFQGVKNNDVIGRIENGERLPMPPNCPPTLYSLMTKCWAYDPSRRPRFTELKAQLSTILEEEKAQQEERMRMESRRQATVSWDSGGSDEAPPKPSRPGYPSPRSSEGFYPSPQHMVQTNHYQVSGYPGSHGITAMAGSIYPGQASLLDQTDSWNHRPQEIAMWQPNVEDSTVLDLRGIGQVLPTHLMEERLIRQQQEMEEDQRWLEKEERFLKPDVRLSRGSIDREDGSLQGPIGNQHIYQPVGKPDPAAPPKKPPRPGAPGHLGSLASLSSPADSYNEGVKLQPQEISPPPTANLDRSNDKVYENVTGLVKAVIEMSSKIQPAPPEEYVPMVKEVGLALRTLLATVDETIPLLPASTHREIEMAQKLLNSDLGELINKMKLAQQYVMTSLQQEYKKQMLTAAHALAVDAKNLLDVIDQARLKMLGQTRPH

For `C/C1=C\CC(C)(C)/C=C/C(=O)/C(C)=C/CC1` [ZERUMBONE], the Activity (A549 [1]) was “Non-toxic”, the inhibition [2] was “Active” and the Activity (A549 [3]) was “Non-toxic”. For the same compound, the inhibition [4] was “Dose-dependent effect”, the Activity (A549 [5]) was “Non-toxic” and the inhibition at 10 µM (A549 [6]) was 69%. For the same compound, the inhibition [7] was “Active”, the Activity (A549 [8]) was “Non-toxic” and the Activity (A549 [9]) was “Non-toxic”. For the same compound, the inhibition [10] was “Dose-dependent effect”, the Activity (A549 [11]) was “Toxic” and the inhibition at 5 µM (A549 [12]) was 48%. For the same compound, the inhibition [13] was “Dose-dependent effect”, the inhibition [14] was “Active” and the Activity (A549 [15]) was “Non-toxic”.
